Where “and” joins values, the source holds several entries; their conditions need not be identical. Equal values may be shown once.
Experiments:
HEK-293T = assay: Multiplex assay against HEK293T; type: toxicity, cell-based; conditions: human
In short: (§1)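 Tubulin, mitochondrial-mass and membrane-permeability phenotypes are per cents of healthy-nucleus cells. Cells were gated by CellPathfinder machine learning into Hoechst high-intensity objects or normal cells, normal cells into healthy, pyknosed or fragmented nuclei, and pyknosed cells into mitotic or apoptotic. Before that, live cells stained at seeding with Hoechst33342, BioTracker Green Microtubule Cytoskeleton Dye, MitoTracker Red and Annexin V Alexa Fluor 680 were imaged on a CQ1 microscope at 37°C and 5% CO2 after compound addition.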

Fibroblast = assay: Multiplex assay against human fibroblast; type: toxicity, cell-based; in short: as §1
[1] = 24 h, 1 µM, compound concentration 1 uM
[2] = 24 h, 10 µM, compound concentration 10 uM
[3] = 48 h, 1 µM, compound concentration 1 uM
[4] = 48 h, 10 µM, compound concentration 10 uM
[5] = 12 h, 1 µM, compound concentration 1 uM
[6] = 12 h, 10 µM, compound concentration 10 uM

**Q.** With `CNC[C@H](O)c1ccc(O)c(O)c1` [EPINEPHRINE] as the compound, how does the “Population Mitochondria Different-Phenotype (%)” value (HEK-293T; [1]) read?
**A.** 25% and 41%

**Q.** And the “Population Mitotic Cells (%)” value (HEK-293T; [1])?
**A.** 80% and 63%

**Q.** And the “Population Normal (%)” value (HEK-293T; [1])?
**A.** 94% and 92%

**Q.** What about the “Population Pyknosed Nuclei (%)” value (HEK-293T; [1]) of the same compound?
**A.** 9% and 10%

**Q.** And the “Population Tubulin-Different-Phenotype (%)” value (HEK-293T; [1])?
**A.** 21% and 18%

**Q.** What about the “Population Apoptotic (%)” value (HEK-293T; [2]) of the same compound?
**A.** 50% and 80%

**Q.** What about the “Population Fragmented Nuclei (%)” value (HEK-293T; [2]) of the same compound?
**A.** 13% and 11%

**Q.** And the “Population Healthy Nuclei (%)” value (HEK-293T; [2])?
**A.** 75% and 71%

**Q.** And the “Population Membrane Permeable-Phenotype (%)” value (HEK-293T; [2])?
**A.** 0%

**Q.** What about the “Population Mitochondria Different-Phenotype (%)” value (HEK-293T; [2]) of the same compound?
**A.** 50% and 43%

**Q.** And the “Population Mitotic Cells (%)” value (HEK-293T; [2])?
**A.** 50% and 19%

**Q.** What about the “Population Normal (%)” value (HEK-293T; [2]) of the same compound?
**A.** 91% and 60%

**Q.** And the “Population Pyknosed Nuclei (%)” value (HEK-293T; [2])?
**A.** 11% and 17%

**Q.** What about the “Population Tubulin-Different-Phenotype (%)” value (HEK-293T; [2]) of the same compound?
**A.** 36% and 25%

**Q.** And the “Population Apoptotic (%)” value (HEK-293T; [3])?
**A.** 16% and 35%

**Q.** What about the “Population Fragmented Nuclei (%)” value (HEK-293T; [3]) of the same compound?
**A.** 11% and 12%

**Q.** And the “Population Healthy Nuclei (%)” value (HEK-293T; [3])?
**A.** 81% and 78%

**Q.** What about the “Population Hoechst High Intensity Objects (%)” value (HEK-293T; [3]) of the same compound?
**A.** 3%

**Q.** What about the “Population Membrane Permeable-Phenotype (%)” value (HEK-293T; [3]) of the same compound?
**A.** 1%

**Q.** And the “Population Mitochondria Different-Phenotype (%)” value (HEK-293T; [3])?
**A.** 13% and 24%

**Q.** And the “Population Mitotic Cells (%)” value (HEK-293T; [3])?
**A.** 83% and 64%

**Q.** And the “Population Normal (%)” value (HEK-293T; [3])?
**A.** 96%

**Q.** And the “Population Pyknosed Nuclei (%)” value (HEK-293T; [3])?
**A.** 7% and 8%

**Q.** And the “Population Tubulin-Different-Phenotype (%)” value (HEK-293T; [3])?
**A.** 9% and 15%

**Q.** What about the “Population Apoptotic (%)” value (HEK-293T; [4]) of the same compound?
**A.** 33% and 69%

**Q.** And the “Population Fragmented Nuclei (%)” value (HEK-293T; [4])?
**A.** 21% and 17%

**Q.** What about the “Population Healthy Nuclei (%)” value (HEK-293T; [4]) of the same compound?
**A.** 72% and 67%

**Q.** And the “Population Membrane Permeable-Phenotype (%)” value (HEK-293T; [4])?
**A.** 0%

**Q.** What about the “Population Mitochondria Different-Phenotype (%)” value (HEK-293T; [4]) of the same compound?
**A.** 25% and 34%

**Q.** What about the “Population Mitotic Cells (%)” value (HEK-293T; [4]) of the same compound?
**A.** 66% and 30%

**Q.** What about the “Population Normal (%)” value (HEK-293T; [4]) of the same compound?
**A.** 96% and 78%

**Q.** What about the “Population Pyknosed Nuclei (%)” value (HEK-293T; [4]) of the same compound?
**A.** 5% and 14%

**Q.** What about the “Population Tubulin-Different-Phenotype (%)” value (HEK-293T; [4]) of the same compound?
**A.** 11% and 13%

**Q.** What about the “Population Apoptotic (%)” value (Fibroblast; [5]) of the same compound?
**A.** 36% and 40%

**Q.** What about the “Population Fragmented Nuclei (%)” value (Fibroblast; [5]) of the same compound?
**A.** 17% and 38%

**Q.** And the “Population Healthy Nuclei (%)” value (Fibroblast; [5])?
**A.** 66% and 44%

**Q.** And the “Population Hoechst High Intensity Objects (%)” value (Fibroblast; [5])?
**A.** 1%

**Q.** And the “Population Mitochondria Different-Phenotype (%)” value (Fibroblast; [5])?
**A.** 3% and 7%

**Q.** What about the “Population Mitotic Cells (%)” value (Fibroblast; [5]) of the same compound?
**A.** 63% and 60%

**Q.** What about the “Population Normal (%)” value (Fibroblast; [5]) of the same compound?
**A.** 98%

**Q.** What about the “Population Pyknosed Nuclei (%)” value (Fibroblast; [5]) of the same compound?
**A.** 16% and 17%

**Q.** And the “Population Tubulin-Different-Phenotype (%)” value (Fibroblast; [5])?
**A.** 15% and 42%

**Q.** What about the “Population Apoptotic (%)” value (Fibroblast; [6]) of the same compound?
**A.** 40% and 32%

**Q.** And the “Population Fragmented Nuclei (%)” value (Fibroblast; [6])?
**A.** 18% and 39%

**Q.** And the “Population Healthy Nuclei (%)” value (Fibroblast; [6])?
**A.** 61% and 37%

**Q.** And the “Population Hoechst High Intensity Objects (%)” value (Fibroblast; [6])?
**A.** 3% and 7%

**Q.** And the “Population Mitochondria Different-Phenotype (%)” value (Fibroblast; [6])?
**A.** 6% and 8%

**Q.** And the “Population Mitotic Cells (%)” value (Fibroblast; [6])?
**A.** 60% and 67%

**Q.** What about the “Population Normal (%)” value (Fibroblast; [6]) of the same compound?
**A.** 96% and 92%

**Q.** What about the “Population Pyknosed Nuclei (%)” value (Fibroblast; [6]) of the same compound?
**A.** 20% and 23%

**Q.** And the “Population Tubulin-Different-Phenotype (%)” value (Fibroblast; [6])?
**A.** 23% and 55%

**Q.** What about the “Population Apoptotic (%)” value (Fibroblast; [1]) of the same compound?
**A.** 54% and 23%

**Q.** And the “Population Healthy Nuclei (%)” value (Fibroblast; [1])?
**A.** 70% and 47%

**Q.** And the “Population Hoechst High Intensity Objects (%)” value (Fibroblast; [1])?
**A.** 0% and 3%

**Q.** And the “Population Membrane Permeable-Phenotype (%)” value (Fibroblast; [1])?
**A.** 0% and 12%

**Q.** What about the “Population Mitochondria Different-Phenotype (%)” value (Fibroblast; [1]) of the same compound?
**A.** 3% and 6%

**Q.** What about the “Population Mitotic Cells (%)” value (Fibroblast; [1]) of the same compound?
**A.** 45% and 76%

**Q.** What about the “Population Normal (%)” value (Fibroblast; [1]) of the same compound?
**A.** 99% and 96%

**Q.** What about the “Population Pyknosed Nuclei (%)” value (Fibroblast; [1]) of the same compound?
**A.** 16% and 14%

**Q.** What about the “Population Tubulin-Different-Phenotype (%)” value (Fibroblast; [1]) of the same compound?
**A.** 11% and 32%

**Q.** And the “Population Apoptotic (%)” value (Fibroblast; [2])?
**A.** 65% and 38%

**Q.** And the “Population Fragmented Nuclei (%)” value (Fibroblast; [2])?
**A.** 16% and 39%

**Q.** And the “Population Healthy Nuclei (%)” value (Fibroblast; [2])?
**A.** 60% and 44%

**Q.** What about the “Population Hoechst High Intensity Objects (%)” value (Fibroblast; [2]) of the same compound?
**A.** 3%

**Q.** What about the “Population Membrane Permeable-Phenotype (%)” value (Fibroblast; [2]) of the same compound?
**A.** 0% and 12%

**Q.** What about the “Population Mitochondria Different-Phenotype (%)” value (Fibroblast; [2]) of the same compound?
**A.** 5% and 4%

**Q.** And the “Population Mitotic Cells (%)” value (Fibroblast; [2])?
**A.** 34% and 61%

**Q.** And the “Population Normal (%)” value (Fibroblast; [2])?
**A.** 96%

**Q.** And the “Population Pyknosed Nuclei (%)” value (Fibroblast; [2])?
**A.** 23% and 15%

**Q.** What about the “Population Tubulin-Different-Phenotype (%)” value (Fibroblast; [2]) of the same compound?
**A.** 21% and 51%

**Q.** And the “Population Apoptotic (%)” value (Fibroblast; [3])?
**A.** 50% and 38%

**Q.** What about the “Population Fragmented Nuclei (%)” value (Fibroblast; [3]) of the same compound?
**A.** 17% and 41%

**Q.** What about the “Population Healthy Nuclei (%)” value (Fibroblast; [3]) of the same compound?
**A.** 67% and 48%

**Q.** And the “Population Hoechst High Intensity Objects (%)” value (Fibroblast; [3])?
**A.** 1%

**Q.** What about the “Population Membrane Permeable-Phenotype (%)” value (Fibroblast; [3]) of the same compound?
**A.** 0% and 6%

**Q.** And the “Population Mitochondria Different-Phenotype (%)” value (Fibroblast; [3])?
**A.** 6% and 5%

**Q.** What about the “Population Mitotic Cells (%)” value (Fibroblast; [3]) of the same compound?
**A.** 50% and 61%

**Q.** What about the “Population Normal (%)” value (Fibroblast; [3]) of the same compound?
**A.** 98%

**Q.** And the “Population Pyknosed Nuclei (%)” value (Fibroblast; [3])?
**A.** 15% and 10%

**Q.** What about the “Population Tubulin-Different-Phenotype (%)” value (Fibroblast; [3]) of the same compound?
**A.** 23% and 45%

**Q.** What about the “Population Apoptotic (%)” value (Fibroblast; [4]) of the same compound?
**A.** 77% and 37%

**Q.** What about the “Population Fragmented Nuclei (%)” value (Fibroblast; [4]) of the same compound?
**A.** 20% and 50%

**Q.** And the “Population Healthy Nuclei (%)” value (Fibroblast; [4])?
**A.** 65% and 44%

**Q.** And the “Population Hoechst High Intensity Objects (%)” value (Fibroblast; [4])?
**A.** 2% and 3%

**Q.** And the “Population Membrane Permeable-Phenotype (%)” value (Fibroblast; [4])?
**A.** 2% and 6%

**Q.** And the “Population Mitochondria Different-Phenotype (%)” value (Fibroblast; [4])?
**A.** 4% and 3%

**Q.** And the “Population Mitotic Cells (%)” value (Fibroblast; [4])?
**A.** 22% and 62%

**Q.** What about the “Population Normal (%)” value (Fibroblast; [4]) of the same compound?
**A.** 97% and 96%

**Q.** What about the “Population Pyknosed Nuclei (%)” value (Fibroblast; [4]) of the same compound?
**A.** 13% and 5%

**Q.** And the “Population Tubulin-Different-Phenotype (%)” value (Fibroblast; [4])?
**A.** 32% and 46%
